# Columns and labels:
# [1] = Partition coefficient of the compound, log P; type: physicochemical; conditions: octanol/water
# How it was run: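 Experimental 1-octanol/water partition coefficient.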
# Mus musculus [2] = test: Anxiolytic activity in NMRI BR mice after ip administration by PTZ test; type: functional
# How it was run: (§1)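 Male mice (NMRI BR at elbion, three per dose; CF-1 at NIH, up to five) given compound or vehicle i.p. at 30, 100, 300 mg/kg, 30 min and 4 h pretreatment. PTZ 85 mg/kg s.c. into neck, then 30 min observation for first generalized clonic seizure with loss of righting reflex.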
# Mus musculus [3] = test: Neurotoxicological activity in NMRI BR mice after ip administration by rotarod test; type: functional
# How it was run: (§2)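 Male mice (CF-1 at NIH; NMRI BR at elbion), trained beforehand, dosed i.p. Motor impairment was defined as failure to stay on a rod (6 rpm, 0.9 cm diameter) for 1 min in at least one of three trials. The same animals were tested at several times (≥3 doses, n = 8/group). TD50 at peak time by probit analysis.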
# [4] = biological target: GABA-A receptor; anion channel; test: Binding affinity to Wistar rat benzodiazepine receptor; type: protein-complex assay
# How it was run: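 Rat (male Wistar, 180-200 g) whole-brain membranes without cerebellum in 0.05 M Tris/HCl pH 7.7. Bound ligand separated on filters and counted by scintillation. IC50 from 6-10 concentrations, Ki by Cheng-Prusoff, at least four repeats averaged.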
# [5] = biological target: GABA-A receptor; anion channel (Rattus norvegicus) (UniProt O09028+P15431+P18506+P18508+P19969+P20236+P23574+P23576+P28471+P28473+P30191+P62813+P63079+P63138+Q91ZM7+Q9ES14); test: Inhibition of Wistar rat benzodiazepine receptor at 2 uM; type: protein-complex assay
# Rattus norvegicus [6] = test: Anxiolytic activity in rat after oral administration by PTZ test; type: functional
# How it was run: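 Rats dosed orally. PTZ 70 mg/kg given s.c., then 30 min observation for first generalized clonic seizure with loss of righting reflex. Protection was measured at several pretreatment times (n = 3-4), and the peak time was used for the dose-response.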
# Rattus norvegicus [7] = test: Anxiolytic activity in rat after oral administration by vogel conflict test; type: functional; conditions: read-out: MED
# How it was run: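 Modified Vogel conflict test in rats after oral dosing. Water-deprived 24 h, trained to drink 5.0% glucose for 5 min, deprived a further 24 h. The 210 s test session had 30 s unpunished drinking, then 180 s with mild shock on touching the drinking tube. Punished and unpunished licks counted. Minimal effective dose reported.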
# Rattus norvegicus [8] = test: Neurotoxicological activity in rat after oral administration by rotarod test; type: functional
# How it was run: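 Trained male rats dosed orally. Motor impairment was defined as failure to stay on a rod (8 rpm, 6 cm diameter) for 1 min in at least one of three trials. The same animals were tested at several time points (≥3 dose groups, n = 8/group). TD50 at time of peak neurotoxicity by probit analysis.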
# Cynomolgus monkey [9] = test: Plasma concentration in cynomolgus monkey at 5 mg/kg, po; type: ADME, organism-based, Macaca fascicularis; parameters: dose 5 mg/kg, route oral; conditions: in vivo
# Mus musculus [10] = test: Anxiolytic activity in CF1 mice after ip administration by PTZ test; type: functional; how it was run: as §1
# Mus musculus [11] = test: Neurotoxicological activity in CF1 mice after ip administration by rotarod test; type: functional; how it was run: as §2
# Cynomolgus monkey [12] = test: Plasma concentration in cynomolgus monkey at 30 mg/kg, po; type: ADME, organism-based, Macaca fascicularis; parameters: dose 30 mg/kg, route oral; conditions: in vivo
compound,measurement,setting,value
Clc1ccc(-c2cnn(-c3ccccn3)c2)cc1,logP,[1],4.3
same,ED50,Mus musculus [2],> 300 mg/kg
same,TD50,Mus musculus [3],> 300 mg/kg
O=C1C=C(N2CCOCC2)CN1c1ccc(F)c(Cl)c1,logP,[1],2.2
same,Ki,[4],2.05 µM
same,ED50,Mus musculus [2],22.3 mg/kg
same,TD50,Mus musculus [3],< 100 mg/kg
O=C1C=C(c2ccc(Cl)cc2)C(=O)N1c1ccc(Cl)cc1,logP,[1],3
same,inhibition,[5],< 20%
same,ED50,Mus musculus [2],> 300 mg/kg
same,TD50,Mus musculus [3],> 300 mg/kg
CN(C)C1=NC(=O)N(c2ccc(Cl)cc2)C1,logP,[1],1.6
same,inhibition,[5],< 20%
same,ED50,Mus musculus [2],> 300 mg/kg
same,TD50,Mus musculus [3],> 300 mg/kg
O=C1N=C(N2CCCCCC2)CN1c1ccc(Cl)cc1,Ki,[4],11.6 µM
same,ED50,Mus musculus [2],> 300 mg/kg
same,TD50,Mus musculus [3],> 300 mg/kg
O=C1N=C(N2CCOCC2)CN1c1ccccc1,logP,[1],0.6
same,Ki,[4],6.28 µM
same,ED50,Mus musculus [2],121 mg/kg
same,TD50,Mus musculus [3],> 300 mg/kg
O=C1N=C(N2CCOCC2)CN1c1ccc(Br)cc1,logP,[1],1.4
same,Ki,[4],3.06 µM
same,ED50,Mus musculus [2],21.8 mg/kg
same,TD50,Mus musculus [3],345 mg/kg
same,ED50,Rattus norvegicus [6],27.7 mg/kg
same,minimal effective dose,Rattus norvegicus [7],100 mg/kg
same,TD50,Rattus norvegicus [8],473 mg/kg
O=c1cc(-c2ccccc2)on1-c1ccc(Cl)cc1,logP,[1],4.1
same,ED50,Mus musculus [2],253 mg/kg
same,TD50,Mus musculus [3],< 300 mg/kg
O=c1oc(-c2ccccc2)nn1-c1ccc(Cl)cc1,logP,[1],2.6
same,inhibition,[5],< 20%
same,ED50,Mus musculus [2],> 300 mg/kg
same,TD50,Mus musculus [3],> 300 mg/kg
O=C1C=C(N2CCOCC2)C(=O)N1c1ccc(F)cc1,logP,[1],1.5
same,inhibition,[5],< 20%
same,ED50,Mus musculus [2],128 mg/kg
same,TD50,Mus musculus [3],> 100 mg/kg
O=C1N=C(N2CCOCC2)CN1Cc1c(Cl)cccc1Cl,logP,[1],1.3
same,ED50,Mus musculus [2],> 300 mg/kg
same,TD50,Mus musculus [3],> 300 mg/kg
O=C1N=C(N2CCOCC2)CN1Cc1ccccc1,logP,[1],0.5
same,inhibition,[5],< 20%
same,ED50,Mus musculus [2],> 300 mg/kg
same,TD50,Mus musculus [3],> 300 mg/kg
O=C1C=C(N2CCOCC2)CN1c1ccc(F)cc1,Ki,[4],0.494 µM
same,ED50,Mus musculus [2],337 mg/kg
same,TD50,Mus musculus [3],> 300 mg/kg
O=C1C=C(N2CCOCC2)C(=O)N1c1ccc(Cl)cc1,logP,[1],2.3
same,Ki,[4],8.88 µM
same,ED50,Mus musculus [2],120 mg/kg
same,TD50,Mus musculus [3],> 300 mg/kg
O=C1C=C(N2CCCCCC2)CN1c1ccc(Cl)cc1,logP,[1],3.4
same,Ki,[4],0.44 µM
same,ED50,Mus musculus [2],234 mg/kg
same,TD50,Mus musculus [3],> 100 mg/kg
O=C1N=C(N2CCOCC2)CN1Cc1ccccc1Cl,logP,[1],1
same,ED50,Mus musculus [2],> 300 mg/kg
same,TD50,Mus musculus [3],> 300 mg/kg
O=C1C2C=Nc3ccccc3C2=NN1c1ccc(Cl)cc1 (configuration not stated) [CGS-9896],Ki,[4],0.0024 µM
same,ED50,Mus musculus [2],1.36 mg/kg
same,TD50,Mus musculus [3],302 mg/kg
same,ED50,Rattus norvegicus [6],2.7 mg/kg
same,minimal effective dose,Rattus norvegicus [7],0.3 mg/kg
same,TD50,Rattus norvegicus [8],> 500 mg/kg
same,concentration,Cynomolgus monkey [9],0.027 µM
Clc1ccc(-c2noc(N3CCOCC3)n2)cc1,logP,[1],3.1
same,Ki,[4],26.1 µM
same,ED50,Mus musculus [2],> 300 mg/kg
same,TD50,Mus musculus [3],> 300 mg/kg
O=C1N=C(N2CCOCC2)CN1c1ccc(Cl)c(Cl)c1,logP,[1],1.9
same,inhibition,[5],< 20%
same,ED50,Mus musculus [2],> 300 mg/kg
same,TD50,Mus musculus [3],> 300 mg/kg
O=C1N=C(N2CCOCC2)CN1c1ccc(I)cc1,ED50,Mus musculus [10],43 mg/kg
same,TD50,Mus musculus [11],> 300 mg/kg
same,logP,[1],1.7
same,ED50,Rattus norvegicus [6],50 mg/kg
same,TD50,Rattus norvegicus [8],> 50 mg/kg
CC(c1ccccc1)N1CC(N2CCOCC2)=NC1=O (configuration not stated),logP,[1],0.8
same,ED50,Mus musculus [2],> 300 mg/kg
same,TD50,Mus musculus [3],> 100 mg/kg
Cc1ccc(N2CC(N3CCOCC3)=CC2=O)cc1,logP,[1],1.4
same,Ki,[4],0.344 µM
same,ED50,Mus musculus [2],89.3 mg/kg
same,TD50,Mus musculus [3],100 mg/kg
O=C1N=C(N2CCOCC2)CN1c1ccc(Cl)cc1 [IMEPITOIN],ED50,Mus musculus [10],17.2 mg/kg
same,TD50,Mus musculus [11],176 mg/kg
same,logP,[1],1.5
same,Ki,[4],4.35 µM
same,TD50,Mus musculus [3],75.6 mg/kg
same,minimal effective dose,Rattus norvegicus [7],3 mg/kg
same,TD50,Rattus norvegicus [8],998 mg/kg
same,concentration,Cynomolgus monkey [12],39 µM
O=C1C=C(N2CCOCC2)CN1c1ccc(Cl)cc1,TD50,Mus musculus [11],60.9 mg/kg
same,logP,[1],1.9
same,Ki,[4],0.141 µM
same,ED50,Mus musculus [2],10.9 mg/kg
same,TD50,Mus musculus [3],97 mg/kg
same,minimal effective dose,Rattus norvegicus [7],10 mg/kg
same,TD50,Rattus norvegicus [8],> 500 mg/kg
O=C1N=C(N2CCOCC2)CN1c1cccc(Cl)c1,logP,[1],1.3
same,inhibition,[5],< 20%
same,ED50,Mus musculus [2],> 300 mg/kg
same,TD50,Mus musculus [3],> 300 mg/kg
O=C1N=C(N2CCCCCCC2)CN1c1ccc(Cl)cc1,logP,[1],2.7
same,ED50,Mus musculus [2],> 300 mg/kg
same,TD50,Mus musculus [3],> 300 mg/kg
O=C1C=C(N2CCCC2)C(=O)N1c1ccc(Cl)cc1,logP,[1],3
same,Ki,[4],3.26 µM
same,ED50,Mus musculus [2],> 300 mg/kg
same,TD50,Mus musculus [3],> 300 mg/kg
Clc1ccc(-n2cnc(-c3ccccc3)c2)cc1,logP,[1],3.7
same,Ki,[4],3.29 µM
same,ED50,Mus musculus [2],> 300 mg/kg
same,TD50,Mus musculus [3],> 300 mg/kg
Cc1cccc(N2CC(N3CCOCC3)=CC2=O)c1,logP,[1],1.5
same,Ki,[4],4.45 µM
same,ED50,Mus musculus [2],62.3 mg/kg
same,TD50,Mus musculus [3],< 100 mg/kg
CN1C(=O)CN=C(c2ccccc2)c2cc(Cl)ccc21 [DIAZEPAM],ED50,Mus musculus [2],0.4 mg/kg
same,TD50,Mus musculus [3],2 mg/kg
same,ED50,Rattus norvegicus [6],6.3 mg/kg
same,minimal effective dose,Rattus norvegicus [7],1 mg/kg
same,TD50,Rattus norvegicus [8],13 mg/kg
O=C1C=C(N2CCCC2)CN1c1ccc(Cl)cc1,Ki,[4],0.067 µM
same,ED50,Mus musculus [2],> 300 mg/kg
same,TD50,Mus musculus [3],> 300 mg/kg
same,ED50,Rattus norvegicus [6],> 200 mg/kg
O=c1cc(-c2ccccc2)[nH]n1-c1ccc(Cl)cc1,logP,[1],2.6
same,inhibition,[5],< 20%
same,ED50,Mus musculus [2],> 300 mg/kg
same,TD50,Mus musculus [3],> 300 mg/kg
CN1CCN(C2=NC(=O)N(c3ccc(Cl)cc3)C2)CC1,logP,[1],2.2
same,inhibition,[5],< 20%
same,ED50,Mus musculus [2],> 300 mg/kg
same,TD50,Mus musculus [3],> 100 mg/kg
CN(C1=NC(=O)N(c2ccc(Cl)cc2)C1)C1CCCCC1,logP,[1],2.7
same,ED50,Mus musculus [2],> 300 mg/kg
same,TD50,Mus musculus [3],> 300 mg/kg
COC1(OC)C(N2CCOCC2)=NC(=O)N1c1ccc(Cl)cc1,logP,[1],1.7
same,inhibition,[5],< 20%
same,ED50,Mus musculus [2],> 100 mg/kg
same,TD50,Mus musculus [3],> 30 mg/kg
O=C1C=C(N2CCCC2)C(=O)N1c1ccc(F)cc1,logP,[1],2.3
same,inhibition,[5],< 20%
same,ED50,Mus musculus [2],> 200 mg/kg
same,TD50,Mus musculus [3],> 300 mg/kg
O=C1N=C(N2CCOCC2)CN1c1ccc(F)cc1,ED50,Mus musculus [10],35 mg/kg
same,TD50,Mus musculus [11],> 500 mg/kg
same,inhibition,[5],< 20%
same,ED50,Rattus norvegicus [6],34.1 mg/kg
same,TD50,Rattus norvegicus [8],> 60 mg/kg
O=C1N=C(N2CCCC2)CN1c1ccc(Cl)cc1,logP,[1],2
same,Ki,[4],4.29 µM
same,ED50,Mus musculus [2],> 300 mg/kg
same,TD50,Mus musculus [3],> 300 mg/kg
same,ED50,Rattus norvegicus [6],14.2 mg/kg
same,minimal effective dose,Rattus norvegicus [7],3 mg/kg
same,TD50,Rattus norvegicus [8],> 500 mg/kg
